Among the data in ChEMBL document CHEMBL5696442, “Discovery of type II inhibitors of TGFβ-activated kinase 1 (TAK1) and mitogen-activated protein kinase kinase kinase kinase 2 (MAP4K2)” (J Med Chem, 2015) are inhibition values, retold here.

The structures appear in SMILES notation.

Test [1] addresses T1, Ephrin type-B receptor 4 (Homo sapiens) (UniProt P54760).
T1 sequence (whole entry): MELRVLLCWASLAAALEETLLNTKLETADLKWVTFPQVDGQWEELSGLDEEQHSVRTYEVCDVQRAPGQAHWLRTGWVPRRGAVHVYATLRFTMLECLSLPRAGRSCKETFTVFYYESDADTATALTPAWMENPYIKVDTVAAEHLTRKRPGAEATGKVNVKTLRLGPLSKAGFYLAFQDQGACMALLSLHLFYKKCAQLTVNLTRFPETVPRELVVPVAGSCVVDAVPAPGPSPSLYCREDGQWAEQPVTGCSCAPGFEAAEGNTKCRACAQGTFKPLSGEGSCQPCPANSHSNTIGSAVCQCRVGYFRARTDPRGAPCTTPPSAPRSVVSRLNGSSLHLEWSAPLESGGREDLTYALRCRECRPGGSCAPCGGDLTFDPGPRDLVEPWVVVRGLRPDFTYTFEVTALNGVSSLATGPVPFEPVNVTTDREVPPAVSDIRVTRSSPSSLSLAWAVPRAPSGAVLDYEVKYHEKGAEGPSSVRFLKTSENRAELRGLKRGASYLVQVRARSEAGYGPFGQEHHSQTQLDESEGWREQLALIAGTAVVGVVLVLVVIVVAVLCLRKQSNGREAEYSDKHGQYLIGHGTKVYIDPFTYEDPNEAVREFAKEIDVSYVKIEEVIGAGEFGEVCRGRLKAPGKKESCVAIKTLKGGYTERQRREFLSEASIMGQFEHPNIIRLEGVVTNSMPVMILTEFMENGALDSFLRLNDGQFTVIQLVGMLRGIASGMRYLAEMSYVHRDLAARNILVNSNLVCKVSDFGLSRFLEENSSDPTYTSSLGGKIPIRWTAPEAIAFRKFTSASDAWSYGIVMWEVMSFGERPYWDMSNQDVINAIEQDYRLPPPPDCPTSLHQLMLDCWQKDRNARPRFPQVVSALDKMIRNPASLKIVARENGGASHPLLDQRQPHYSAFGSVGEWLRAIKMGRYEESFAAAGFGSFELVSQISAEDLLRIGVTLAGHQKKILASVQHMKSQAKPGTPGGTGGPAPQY
As to the kind of experiment: Inhibition of EphB4 ACT labeling site in human Huh-7 cell lysate at 1 uM by KiNativ Profiling analysis relative to control. It counts as subcellular.

The target of test [2] is Cyclin-dependent kinase 10 (Homo sapiens) (UniProt Q15131). Put plainly: Inhibition of CDK10 Lys2 labeling site in human A-375 cells at 0.05 uM by KiNativ Profiling analysis relative to control. It counts as cell-based.
Test [3] concerns the target Dual specificity mitogen-activated protein kinase kinase 2 (Homo sapiens) (UniProt P36507). As to the kind of experiment: Inhibition of MAP2K2 Lys1 labeling site in human A-375 cells at 0.5 uM by KiNativ Profiling analysis relative to control. It counts as cell-based.
Test [4] addresses MAP/microtubule affinity-regulating kinase 3 (Homo sapiens) (UniProt P27448). Put plainly: Inhibition of MARK3 Lys2 labeling site in human A-375 cells at 0.05 uM by KiNativ Profiling analysis relative to control. It counts as cell-based.
Test [5] addresses 3-phosphoinositide-dependent protein kinase 1 (Homo sapiens) (UniProt O15530). Put plainly: Inhibition of PDK1 Protein Kinase Domain in human A-375 cells at 5 uM by KiNativ Profiling analysis relative to control.
The target in test [6] is Serine/threonine-protein kinase Nek6 (Homo sapiens) (UniProt Q9HC98). Put plainly: Inhibition of NEK6 Lys2 labeling site in human A-375 cells at 0.05 uM by KiNativ Profiling analysis relative to control. Format: cell-based.
For test [7], the target named is 5'-AMP-activated protein kinase catalytic subunit alpha-1 (Homo sapiens) (UniProt Q13131). As to the kind of experiment: Inhibition of AMPKa1 Lys1 labeling site in human A-375 cells at 5 uM by KiNativ Profiling analysis relative to control. Format: cell-based. An outline of the steps: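 Live A375 melanoma cells were treated with compound at 5 or 0.5 μM, then lysed. The lysates were labeled with a lysine-reactive ATP or ADP-biotin probe. Kinase protection from probe labeling was measured by KiNativ.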

Test [8] addresses T2, Serine/threonine-protein kinase TBK1 (Homo sapiens) (UniProt Q9UHD2).
T2 sequence (whole entry): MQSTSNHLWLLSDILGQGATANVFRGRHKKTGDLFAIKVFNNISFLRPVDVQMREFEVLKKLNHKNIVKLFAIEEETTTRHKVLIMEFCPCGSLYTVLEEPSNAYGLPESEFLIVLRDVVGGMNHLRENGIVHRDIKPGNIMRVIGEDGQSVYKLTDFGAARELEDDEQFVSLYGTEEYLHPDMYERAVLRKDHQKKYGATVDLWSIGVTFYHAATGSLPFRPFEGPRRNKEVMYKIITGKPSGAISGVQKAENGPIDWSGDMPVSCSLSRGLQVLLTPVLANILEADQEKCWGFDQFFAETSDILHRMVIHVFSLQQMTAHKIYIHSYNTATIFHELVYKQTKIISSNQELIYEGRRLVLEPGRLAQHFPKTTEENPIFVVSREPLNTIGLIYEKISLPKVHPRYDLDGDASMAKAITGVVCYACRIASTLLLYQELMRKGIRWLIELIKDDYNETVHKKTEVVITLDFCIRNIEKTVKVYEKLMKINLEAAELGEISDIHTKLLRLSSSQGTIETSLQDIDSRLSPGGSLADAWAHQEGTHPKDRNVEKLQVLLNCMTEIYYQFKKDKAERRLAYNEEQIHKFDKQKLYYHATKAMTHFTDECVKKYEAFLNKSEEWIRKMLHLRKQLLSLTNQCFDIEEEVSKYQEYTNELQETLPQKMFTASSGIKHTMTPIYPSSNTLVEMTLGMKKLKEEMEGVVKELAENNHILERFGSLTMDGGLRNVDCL
Put plainly: Inhibition of TBK1 Lys1 labeling site in human A-375 cells at 0.05 uM by KiNativ Profiling analysis relative to control. It counts as cell-based.

The target of test [9] is Tyrosine-protein kinase Fer (Homo sapiens, UniProt P16591). Put plainly: Inhibition of FER ACT labeling site in human A-375 cells at 0.05 uM by KiNativ Profiling analysis relative to control. Format: cell-based.
Test [10] has as its target Aurora kinase B (Homo sapiens) (UniProt Q96GD4). As to the kind of experiment: Inhibition of AurB ATP Loop labeling site in human A-375 cells at 0.05 uM by KiNativ Profiling analysis relative to control. Format: cell-based.
The target of test [11] is Protein kinase C beta type (Homo sapiens) (UniProt P05771). Put plainly: Inhibition of PKCb Lys2 labeling site in human A-375 cells at 0.5 uM by KiNativ Profiling analysis relative to control. It counts as cell-based.

Broadly, the inhibition is the drop in the measured response relative to a control, in per cent.

Sequence of Aurora kinase B (Homo sapiens) (Q96GD4 whole entry): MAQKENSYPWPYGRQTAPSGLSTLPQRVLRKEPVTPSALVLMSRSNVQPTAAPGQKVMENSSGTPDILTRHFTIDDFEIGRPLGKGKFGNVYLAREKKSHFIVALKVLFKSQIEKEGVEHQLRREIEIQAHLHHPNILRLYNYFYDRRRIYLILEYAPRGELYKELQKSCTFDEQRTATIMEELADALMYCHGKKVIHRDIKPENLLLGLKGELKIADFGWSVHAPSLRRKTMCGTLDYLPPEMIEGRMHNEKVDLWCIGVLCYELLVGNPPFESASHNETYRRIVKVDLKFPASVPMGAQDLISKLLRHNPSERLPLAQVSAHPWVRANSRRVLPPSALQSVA
Sequence of 3-phosphoinositide-dependent protein kinase 1 (Homo sapiens) (O15530 whole entry, looked up, the tested form may be a part): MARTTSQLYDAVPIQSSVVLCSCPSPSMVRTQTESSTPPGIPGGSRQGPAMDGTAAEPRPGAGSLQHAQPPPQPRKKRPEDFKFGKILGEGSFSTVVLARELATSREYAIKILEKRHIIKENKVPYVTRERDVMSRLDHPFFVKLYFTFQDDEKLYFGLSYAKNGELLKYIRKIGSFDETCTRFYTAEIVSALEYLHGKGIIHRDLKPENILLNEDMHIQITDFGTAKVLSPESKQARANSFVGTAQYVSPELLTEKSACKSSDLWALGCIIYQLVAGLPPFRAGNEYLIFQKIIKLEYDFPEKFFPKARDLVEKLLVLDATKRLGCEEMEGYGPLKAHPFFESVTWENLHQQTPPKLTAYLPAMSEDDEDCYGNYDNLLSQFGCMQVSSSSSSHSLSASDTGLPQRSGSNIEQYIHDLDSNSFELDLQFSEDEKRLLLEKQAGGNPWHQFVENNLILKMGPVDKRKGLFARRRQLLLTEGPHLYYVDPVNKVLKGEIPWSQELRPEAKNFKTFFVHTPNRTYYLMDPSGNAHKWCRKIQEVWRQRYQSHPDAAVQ
Sequence of MAP/microtubule affinity-regulating kinase 3 (Homo sapiens) (P27448 whole entry, looked up, the tested form may be a part): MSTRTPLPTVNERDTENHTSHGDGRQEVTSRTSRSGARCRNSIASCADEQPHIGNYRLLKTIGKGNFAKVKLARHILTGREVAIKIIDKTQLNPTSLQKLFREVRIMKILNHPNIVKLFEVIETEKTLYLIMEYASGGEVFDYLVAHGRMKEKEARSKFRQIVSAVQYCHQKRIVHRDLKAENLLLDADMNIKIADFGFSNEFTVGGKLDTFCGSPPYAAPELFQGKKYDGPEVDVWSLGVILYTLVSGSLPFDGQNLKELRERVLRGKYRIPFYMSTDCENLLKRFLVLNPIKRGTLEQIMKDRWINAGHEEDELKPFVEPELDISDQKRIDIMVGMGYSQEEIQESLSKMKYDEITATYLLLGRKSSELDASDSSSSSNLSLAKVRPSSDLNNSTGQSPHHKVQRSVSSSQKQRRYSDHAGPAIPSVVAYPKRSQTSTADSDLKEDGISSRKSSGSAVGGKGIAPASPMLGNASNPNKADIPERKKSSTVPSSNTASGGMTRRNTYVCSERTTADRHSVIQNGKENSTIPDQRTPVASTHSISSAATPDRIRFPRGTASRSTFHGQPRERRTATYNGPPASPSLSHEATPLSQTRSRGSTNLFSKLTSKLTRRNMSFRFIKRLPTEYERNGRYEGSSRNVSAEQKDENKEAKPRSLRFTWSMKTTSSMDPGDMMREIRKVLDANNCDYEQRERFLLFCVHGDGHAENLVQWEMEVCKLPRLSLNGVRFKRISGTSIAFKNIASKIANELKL
Sequence of Protein kinase C beta type (Homo sapiens) (P05771 2-671 limits assumed): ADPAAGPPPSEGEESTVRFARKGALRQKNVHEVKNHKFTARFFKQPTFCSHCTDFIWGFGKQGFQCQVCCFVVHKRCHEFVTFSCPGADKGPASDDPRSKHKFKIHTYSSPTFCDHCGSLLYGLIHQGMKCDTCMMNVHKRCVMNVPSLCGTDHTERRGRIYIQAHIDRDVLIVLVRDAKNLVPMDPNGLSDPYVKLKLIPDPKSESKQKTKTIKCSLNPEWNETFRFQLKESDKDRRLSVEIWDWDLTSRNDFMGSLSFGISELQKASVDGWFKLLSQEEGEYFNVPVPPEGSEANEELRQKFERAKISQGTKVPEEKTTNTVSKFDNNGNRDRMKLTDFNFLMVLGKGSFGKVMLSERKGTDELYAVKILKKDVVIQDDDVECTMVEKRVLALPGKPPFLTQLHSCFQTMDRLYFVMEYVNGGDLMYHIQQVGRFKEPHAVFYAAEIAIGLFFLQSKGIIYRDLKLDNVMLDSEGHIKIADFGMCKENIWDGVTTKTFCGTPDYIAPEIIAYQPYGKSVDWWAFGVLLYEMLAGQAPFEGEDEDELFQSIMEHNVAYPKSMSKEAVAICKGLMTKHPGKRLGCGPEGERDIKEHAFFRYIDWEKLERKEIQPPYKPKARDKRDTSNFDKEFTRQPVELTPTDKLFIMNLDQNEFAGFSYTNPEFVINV
Sequence of Dual specificity mitogen-activated protein kinase kinase 2 (Homo sapiens) (P36507 whole entry): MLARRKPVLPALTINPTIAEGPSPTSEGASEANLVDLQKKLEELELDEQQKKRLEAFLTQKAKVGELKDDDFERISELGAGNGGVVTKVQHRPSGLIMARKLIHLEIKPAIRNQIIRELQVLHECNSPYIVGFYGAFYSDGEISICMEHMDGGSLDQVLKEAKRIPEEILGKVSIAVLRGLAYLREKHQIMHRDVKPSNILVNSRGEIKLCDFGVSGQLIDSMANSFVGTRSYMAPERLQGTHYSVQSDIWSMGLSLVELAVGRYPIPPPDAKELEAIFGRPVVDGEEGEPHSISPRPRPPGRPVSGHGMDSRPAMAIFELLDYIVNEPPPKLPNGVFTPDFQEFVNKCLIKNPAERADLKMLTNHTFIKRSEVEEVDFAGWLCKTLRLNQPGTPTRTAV
Sequence of Cyclin-dependent kinase 10 (Homo sapiens) (Q15131 whole entry): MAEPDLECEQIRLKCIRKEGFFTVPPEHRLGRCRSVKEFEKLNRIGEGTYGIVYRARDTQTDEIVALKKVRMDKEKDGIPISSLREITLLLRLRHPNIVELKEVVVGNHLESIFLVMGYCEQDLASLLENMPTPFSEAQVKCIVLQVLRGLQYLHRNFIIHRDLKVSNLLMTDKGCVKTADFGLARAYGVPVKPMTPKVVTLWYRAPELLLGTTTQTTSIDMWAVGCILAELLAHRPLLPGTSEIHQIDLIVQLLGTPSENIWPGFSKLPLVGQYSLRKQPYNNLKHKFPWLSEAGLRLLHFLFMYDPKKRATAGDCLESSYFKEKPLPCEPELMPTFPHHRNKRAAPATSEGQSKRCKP
Sequence of 5'-AMP-activated protein kinase catalytic subunit alpha-1 (Homo sapiens) (Q13131 whole entry, looked up): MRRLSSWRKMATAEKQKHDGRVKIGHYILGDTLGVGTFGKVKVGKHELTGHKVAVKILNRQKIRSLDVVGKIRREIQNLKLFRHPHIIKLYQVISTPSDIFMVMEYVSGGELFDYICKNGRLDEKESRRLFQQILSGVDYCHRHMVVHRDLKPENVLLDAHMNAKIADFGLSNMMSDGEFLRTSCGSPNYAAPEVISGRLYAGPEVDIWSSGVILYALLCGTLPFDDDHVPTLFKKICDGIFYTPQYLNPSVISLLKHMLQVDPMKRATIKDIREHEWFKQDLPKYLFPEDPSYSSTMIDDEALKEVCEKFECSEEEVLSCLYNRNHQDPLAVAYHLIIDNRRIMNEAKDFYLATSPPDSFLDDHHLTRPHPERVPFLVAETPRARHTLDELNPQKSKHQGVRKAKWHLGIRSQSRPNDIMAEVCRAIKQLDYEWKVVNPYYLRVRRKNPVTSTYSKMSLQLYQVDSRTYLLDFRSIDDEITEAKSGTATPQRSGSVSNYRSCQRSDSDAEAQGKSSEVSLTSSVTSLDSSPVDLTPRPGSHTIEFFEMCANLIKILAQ
Sequence of Tyrosine-protein kinase Fer (P16591 whole entry, looked up): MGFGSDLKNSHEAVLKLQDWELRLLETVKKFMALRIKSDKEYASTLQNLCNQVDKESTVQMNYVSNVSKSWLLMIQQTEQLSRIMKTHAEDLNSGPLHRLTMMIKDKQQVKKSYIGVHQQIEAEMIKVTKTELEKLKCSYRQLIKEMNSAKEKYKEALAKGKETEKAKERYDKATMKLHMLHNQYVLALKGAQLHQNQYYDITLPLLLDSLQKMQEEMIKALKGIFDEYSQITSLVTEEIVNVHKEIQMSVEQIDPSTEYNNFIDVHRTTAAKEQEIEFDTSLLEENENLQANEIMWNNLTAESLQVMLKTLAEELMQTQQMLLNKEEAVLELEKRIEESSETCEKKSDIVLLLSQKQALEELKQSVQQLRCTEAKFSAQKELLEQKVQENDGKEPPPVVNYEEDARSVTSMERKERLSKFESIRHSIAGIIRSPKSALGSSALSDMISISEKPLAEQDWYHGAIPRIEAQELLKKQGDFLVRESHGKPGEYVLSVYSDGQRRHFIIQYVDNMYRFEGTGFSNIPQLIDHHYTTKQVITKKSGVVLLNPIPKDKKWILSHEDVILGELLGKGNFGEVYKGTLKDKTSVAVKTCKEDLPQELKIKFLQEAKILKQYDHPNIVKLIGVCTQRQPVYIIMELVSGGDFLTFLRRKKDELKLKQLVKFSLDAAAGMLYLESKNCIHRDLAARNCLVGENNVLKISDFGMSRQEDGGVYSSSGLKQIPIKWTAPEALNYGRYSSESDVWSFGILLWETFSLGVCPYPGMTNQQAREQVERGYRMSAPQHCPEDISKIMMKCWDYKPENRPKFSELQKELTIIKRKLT
Sequence of Serine/threonine-protein kinase Nek6 (Homo sapiens) (Q9HC98 whole entry): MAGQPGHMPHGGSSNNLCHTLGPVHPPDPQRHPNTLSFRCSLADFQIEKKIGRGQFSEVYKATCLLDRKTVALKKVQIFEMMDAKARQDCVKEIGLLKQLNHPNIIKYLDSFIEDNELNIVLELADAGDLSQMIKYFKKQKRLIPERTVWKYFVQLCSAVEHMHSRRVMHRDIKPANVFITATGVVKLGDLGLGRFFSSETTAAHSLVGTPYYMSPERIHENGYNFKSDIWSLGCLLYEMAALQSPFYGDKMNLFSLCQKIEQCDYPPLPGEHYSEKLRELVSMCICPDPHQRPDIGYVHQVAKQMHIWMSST

With `CNc1cc(Oc2cc(C(=O)Nc3cc(N4CCN(C)CC4)cc(C(F)(F)F)c3)ccc2C)ncn1`, the inhibition in [1] stood at 0.2%.

With `CCN1CCN(Cc2ccc(NC(=O)c3ccc(C)c(/C=C/c4cnc5[nH]ccc5c4OC)c3)cc2C(F)(F)F)CC1`, the inhibition in test [2] was found to be 30.7%; in test [3] it was 4.4%; in [4], 11.6%; in test [5], 15.8%; in [6], 5.8%; in test [7], 37%. Also, the inhibition in [8] is 33.4%; in test [9], -9.9%; in test [10], 14.1%; in [11] it was 48.2%.

As to `CNc1cc(Oc2cc(C(=O)Nc3cc(-n4cnc(C)c4)cc(C(F)(F)F)c3)ccc2C)ncn1`, in test [1], the inhibition came out at 1.2%.

For the compound `CCN1CCN(Cc2ccc(NC(=O)c3ccc(C)c(Oc4ccnc5[nH]ccc45)c3)cc2C(F)(F)F)CC1`, the inhibition in [2] was 7.8%; in [3], -3.5%; in test [4] it was 19.5%; in [5] it was 9%; in [6] it was 10.6%; in test [7], 11.6%. Also, the inhibition was found to be 16.7% in test [8], 62% in [9], 32.5% in [10] and 65% in [11].
